Experimental data from ChEMBL document CHEMBL5038573, “Total Synthesis of Laucysteinamide A, a Monomeric Congener of Somocystinamide A” (J Nat Prod, 2021).
pIC50: −log10 of the molar value.

Assays:
[1] = test system: NCI-H460; assay: Cytotoxicity against human NCI-H460 cells assessed as cell growth inhibition incubated for 48 hrs by MTT assay; format: functional, cell-based; settings: for pIC50: Homo sapiens, NCI-H460, 48 h, read-out: IC50
Procedure, shortened: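 NCI-H460 cells seeded at 6.66 × 10³ cells/mL in RPMI 1640 with FBS and grown 24 h (37 °C, 5% CO₂). Nine half-log dilutions (top 127–300 μM) added, final 1% v/v DMSO and PEG400, six replicates per concentration. After 48 h, MTT for 25 min, then dissolved in DMSO and read at 570 and 630 nm.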

[2] = (§1) Toxicity in brine shrimp assessed as induction of lethality incubated for 24 hrs by microscopic analysis; format: organism-based, Artemia salina; settings: Artemia salina (brine shrimp)
[3] = test system: Artemia salina; assay: as §1; format: organism-based
[4] = test system: A549; assay: Cytotoxicity against human A549 cells assessed as cell growth inhibition incubated for 48 hrs by MTT assay; format: functional, cell-based; settings: A549, 48 h

Compound | pIC50 [1] | IC50 at 24 h [2] [µM] | IC50 [3] | IC50 ([1]; nci-h460) | pIC50 [4]
C=CC/C=C/N(C)C(=O)c1ccccc1 | < 3.52 | > 100 |  |  | 
C=CC/C=C/N(C)C(=O)CCCCCCCCCC/C=C/[C@@H]1CSC(C)=N1 | 4.70 | > 100 |  |  | 
C=CC/C=C/N(C)C(=O)CCC | < 3.61 | > 100 |  |  | 
CCC/C=C/N(C)C(=O)CCCCCCCCCC/C=C/[C@@H]1CSC(C)=N1 | 4.48 |  | Not Active |  | 
C=CC/C=C/N(C)C(=O)CCCCCCCC/C=C/[C@H](CSSC[C@@H](/C=C/CCCCCCCCC(=O)N(C)/C=C/CC=C)NC(C)=O)NC(C)=O |  | > 130 |  | Not Active | 7.34
